Measurements gathered from unrelated publications.
Protocols differ between the studies behind these lines.
FGFR1: Fibroblast growth factor receptor 1 (FGFR1, Homo sapiens, UniProt P11362)

For `Cn1cc(-c2cccc(N3CCc4c(sc5c4CC(C)(C)C5)C3=O)c2CO)cc(Nc2ccncn2)c1=O`, the inhibition was 9% (FGFR1; enzyme activity, inhibitor; 1 µM).
For `COc1ncccc1-c1cnn2ccc(N3CCN(C(=O)OC(C)C)CC3)nc12`, the remaining binding was 88% (FGFR1; binding, competition with immobilised ligand; 1 µM).
For `COc1cc(Nc2ncc(F)c(Nc3ccc4c(n3)NC(=O)C(C)(C)O4)n2)cc(OC)c1OC`, the inhibition was 100% (FGFR1; binding, competition with immobilised ligand; 10 µM).
`N#CC1(c2ccccn2)CCN(Cc2cc(C(=O)O)c(=O)n3ccccc23)CC1` has a remaining binding of 98% (FGFR1; cell-free assay, competition with immobilised ligand; 1 µM).
`CC(C)(C)c1cc(C=C(C#N)C#N)cc(Br)c1O` gave a remaining activity of 95.9% (FGFR1; enzyme activity, inhibitor; 0.5 µM).
`C#Cc1n[nH]c2c(-c3cn([C@@H](C)c4ccccc4)c(=O)[nH]c3=O)cc(F)cc12` has an inhibition of 2.9% (FGFR1; enzyme activity, inhibitor; 0.1 µM).
For `O=c1[nH]c2ccccc2n1C1CCN(Cc2ccc(-c3[nH]c4cc5ncnc5cc4nc3-c3ccccc3)cc2)CC1`, the remaining signal was 102% (FGFR1; cell-free assay; 0.5 µM).
With `Cc1nn(C)cc1-c1nc2c(N3CCN(Cc4ccc(Cl)cc4)CC3)c(Cl)cnc2[nH]1` the remaining binding was 62% (FGFR1; binding, competition with immobilised ligand; 1 µM).
The inhibition of `Cn1cc(-c2cc(F)cc(N3CCn4c(cc5c4CCCC5)C3=O)c2CO)cc(Nc2ccc(N3CCN(C4COC4)CC3)cn2)c1=O` is reported as 9% (FGFR1; enzyme activity, inhibitor; 0.1 µM).
The inhibition of `C#Cc1n[nH]c2c(-c3cn([C@@H](C)c4ccccn4)c(=O)[nH]c3=O)cc(F)cc12` is reported as -4.4% (Fibroblast growth factor receptor 1 (FGFR1, Homo sapiens, UniProt P11362, V561M); enzyme activity, inhibitor; 0.1 µM).
`Nc1ncc(-c2nc(N3CCOCC3)nc(N3CCOCC3)n2)c(C(F)F)n1` has a remaining binding of 94% (FGFR1; cell-free assay, competition with immobilised ligand; 10 µM).
`Cn1cncc1[C@](O)(COc1ccc(C#N)cc1-c1ccc(OC(F)(F)F)cc1)c1ccc(C#N)cc1` gave a remaining binding of 62% (FGFR1; cell-free assay, competition with immobilised ligand; 1 µM).
The inhibition of `COCc1c(-c2cc3cc(C)cc(OC)c3s2)c2c(N)ncnn2c1CN1CCNC(=O)C1` is reported as 98% (FGFR1; cell-free assay, competition with immobilised ligand; 1 µM).
